# Columns and labels:
# [1] = tested on: dFdC-sensitive cancer cell lines; conditions: various dFdC-sensitive cancer cell lines; cited from earlier work
# Solubility of DHA-dFdC = type: physicochemical
# Method in brief: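 Indirect aqueous solubility used isopropyl myristate (IPM)/water partitioning. Saturated IPM solution was centrifuged (14,000 rpm, 10 min) and the supernatant measured by HPLC after methanol dilution (A1). Water was added at Vwater/VIPM 10, vortexed 5 min, left 15 min and centrifuged (14,000 rpm, 15 min). The IPM layer was re-assayed (A2) and the partition coefficient calculated from A1, A2 and the volume ratio.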
# [2] = tested on: Panc-1-luc human pancreatic tumors implanted SC; assay: Antitumor activity in mice with subcutaneous Panc-1-luc tumors; type: in vivo, athymic nude mice; conditions: IP twice a week; DHA-dFdC 50 mg/kg or molar equivalent doses
# Method in brief: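 Male athymic nude mice (6-8 weeks) received SC injections of 5 × 10^6 Panc-1-luc cells in DMEM/Matrigel 1:1 (v/v) in the right flank. At 5-7 mm tumours (day 5), mice were randomised into 5 groups (n = 5-6). Groups got IP test compound at 50 mg/kg or molar equivalents. The vehicle was Tween 80/ethanol/water 1:0.52:8.48 with 5% w/v mannitol (dFdC in 5% mannitol). Dosing was twice weekly, up to six times. Caliper volumes were V = ½ × L1 × L2 × L2.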
# Panc-02 cells = assay: MTT cytotoxicity assay; type: cell-based, mouse; conditions: Panc-02, high concentrations (10-100 μM)
# Method in brief: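 Cells seeded at 1500/well and left overnight at 37°C, 5% CO2. Treated with serial concentrations of test compound, dFdC, DHA or 1:1 molar dFdC+DHA (lipids in DMSO, dFdC in medium). Exposure: Panc-1-luc 24 h, Panc-02 48 h, BxPC-3 72 h. In a separate Panc-02 run, 10-100 μM for 4 h. Survival read by MTT; IC50 obtained by curve fitting.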
# tumor cells in culture = conditions: many tumor cells in culture; cited from earlier work
# [3] = tested on: orthotopic Panc-1-luc pancreatic tumors; assay: Antitumor activity in mice with orthotopic Panc-1-luc tumors; type: in vivo, athymic nude mice
# Method in brief: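 Male athymic nude mice (6-8 weeks) received ~50 μl of Panc-1-luc cells (~2 × 10^7/ml in 1:1 DMEM/Matrigel) into the pancreas under isoflurane anaesthesia. After four weeks, randomised (n = 5-7) to test compound (Tween 80/ethanol/water, 5% w/v mannitol), dFdC at molar equivalent (~0.087 […], 5% mannitol) or untreated. IP twice weekly, seven doses in total. Tumours dissected and weighed 30 days after first dose.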
# [4] = Pancreatic tissue levels and biodistribution after IV injection; type: in vivo, BALB/c mice; conditions: mouse pancreas, IV 75 mg/kg, noncompartmental
# Method in brief: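 Healthy female BALB/c mice (17-20 weeks) received 75 mg/kg IV in Tween 80/ethanol/5% mannitol aqueous solution. Mice were euthanized at six time points from 5 to 300, n = 3-4 each. Pancreas was homogenized, extracted with ethyl acetate and analysed by HPLC: methanol/1% acetic acid 85:15, 1.2 ml/min, detection 300 nm.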
# [5] = cited from earlier work
# Panc-1-luc cells = conditions: cited from earlier work
smiles,measurement,setting,value
CCCCCCCCCCCCCCCCCC(=O)Nc1ccn(C2OC(CO)C(O)C2(F)F)c(=O)n1 (centres unmarked) [4-(N)-stearoyl dFdC],Cytotoxicity compared with dFdC,[1],not significantly more cytotoxic than dFdC
same,Solubility in water,Solubility of DHA-dFdC; direct method,1.38 ± 1.60 µg/mL
same,Solubility in water,"Solubility of DHA-dFdC; indirect method (IPM/water partitioning), room temperature",1.39 ± 0.10 µg/mL
"CC/C=C\C/C=C\C/C=C\C/C=C\C/C=C\C/C=C\CCC(=O)O [DHA, Cis-4,7,10,13,16,19-docosahexaenoic acid]",Tumor growth compared with vehicle control,[2],did not significantly inhibit the tumor growth
same,Cytotoxicity after 4 hours of coincubation,Panc-02 cells,did not show significant cytotoxicity
CC/C=C\C/C=C\C/C=C\C/C=C\C/C=C\C/C=C\CCC(=O)O[C@@H](C(=O)O[C@H]1C[C@@]2(O)[C@@H](OC(=O)c3ccccc3)[C@@H]3[C@]4(OC(C)=O)CO[C@@H]4C[C@H](O)[C@@]3(C)C(=O)[C@H](OC(C)=O)C(=C1C)C2(C)C)[C@@H](NC(=O)c1ccccc1)c1ccccc1 [DHA-paclitaxel conjugate],Cytotoxicity compared with paclitaxel,tumor cells in culture,not more cytotoxic than paclitaxel alone
"Cl.Nc1ccn([C@@H]2O[C@H](CO)[C@@H](O)C2(F)F)c(=O)n1 [dFdC, 2′, 2′-difluorodeoxycytidine HCl]",Tumor growth,"[3]; IP twice a week, DHA-dFdC 50 mg/kg, dFdC molar equivalent",did not show significant activity
same,Cleaved lamin-A positive staining in tumors,[3]; compared with untreated mice,not different from that in mice that were left untreated
same,AUC0 -∞ in pancreas,[4],787.71 µg·min/g
same,Tumor growth compared with vehicle control,[2],did not significantly inhibit the tumor growth
same,Loss of dFdC by deamination,[5]; after intravenous administration,about 90%
same,Administered dFdC excreted in the urine,[5],More than 99%
same,Unchanged dFdC in the urine,[5],5%
same,Sensitivity of Panc-1 tumor cells,Panc-1-luc cells,resistant

# Reference: publication PMC5965255 (Neoplasia (New York, N.Y.), 2016)
